The results in this text go back to ChEMBL document CHEMBL4513216, “Probing the Open Global Health Chemical Diversity Library for Multistage-Active Starting Points for Next-Generation Antimalarials” (ACS Infect Dis, 2020).

Structures are written as SMILES.

The data set can be described thus: Toxicity liver stage against HepG2, at 10uM. In kind it is cell-based. Also on record: test concentration 10 uM, cell line HepG2-A16-CD81EGFP. The settings on record: human, HepG2-A16-CD81EGFP cells; read-out: INHIBITION
In outline: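 Uninfected HepG2-A16-CD81EGFP cells, 3 × 10^3 per well, 1536-well, plated on prespotted compound at 10 μM final, parasite-free screening media added to match infected plates; puromycin 10 μM positive, DMSO 0.5% negative; run in parallel with 48 h PbLuc assay at 37 °C, 5% CO2; viability by CellTiter-Glo luminescence, normalized to controls.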
In the case of `Cc1cc(CNC(=O)N2CCN(C(C)c3cccnc3)CC2)c(C)o1` (stereo unspecified), the cytotoxicity at 10 µM was -8.54%.
The figure for `CC(C)N1CCC(Cc2cnc(-c3cccc(C(=O)O)c3)cn2)C1` (stereo unspecified) is -2.27%.
For `Cc1ccc(-c2cn(C3CCN(C(=O)[C@H]4CCCO4)CC3)nn2)cc1`, the cytotoxicity at 10 µM is -8.93%.
With `CCOC(C)c1nc(CN2CCN(CC(F)F)CC2)cs1` (stereo unspecified), the cytotoxicity at 10 µM is -8.94%.
The figure for `CC(=O)N1N=C(c2ccccc2)OC1C(=O)NCC(=O)OC(C)(C)C` (stereo unspecified) is -0.376%; for `Cc1ccc(O)c(C(=O)N2CCC(CN3CCCCCC3)CC2)c1` it is 5.52%; for `CN(CC(O)C1CC1)C(=O)Nc1cc(F)cc(Br)c1` (stereo unspecified) it is -3.85%.
Regarding `CC(=O)NCc1cc2n(n1)CCN(Cc1cccc(Cl)c1Cl)C2`, the cytotoxicity at 10 µM was -12.8%.
In the case of `Cc1nc[nH]c1CN1CCC2(CC1)CC(Nc1ncccn1)CO2` (stereo unspecified), the cytotoxicity at 10 µM is 12.2%.
Consider `CCN1CCCC1CNC(=O)CCSc1ccc2c(c1)OCCO2` (stereo unspecified), for which the cytotoxicity at 10 µM was -1.58%.
On to `CN(Cc1ccco1)c1ccc(-c2nccn2C)nn1`, for which the cytotoxicity at 10 µM was -0.447%.
The figure for `O=C(Cc1cccc(F)c1)NCCNCc1cccnc1` is -1.56%; for `Cc1ccc(C(=O)NCCCN(C)S(C)(=O)=O)cc1-n1cccc1` it is -8.71%.
The figure for `CO[C@H]1CN(C(=O)c2cc3ccccc3[nH]2)CC[C@H]1N` is 11%.
As for `O=C(NC1CCCN(c2ccc(OC(F)F)cc2)C1)c1ccon1` (stereo unspecified), the cytotoxicity at 10 µM is -7%.
The figure for `O=C1COC2(CCN(C(=O)c3ccoc3)CC2)CN1Cc1ccccn1` is -1.11%.
Regarding `CCNC(=O)[C@@H]1C[C@@H](NC(=O)Cc2cc(C)no2)CN1Cc1ccsc1`, the cytotoxicity at 10 µM turned out to be 5.62%.
As for `CC(C)NC(=O)CCNC(=O)c1c(Br)c2ccccc2n1C`, the cytotoxicity at 10 µM turned out to be 8.59%.
`CCCC(C#N)NC(=O)COC1CCCCC1` (stereo unspecified): the cytotoxicity at 10 µM amounted to 8.71%.
For the compound `COCCN(Cc1cnn(C)c1)c1nc(C)nc2sccc12`, the cytotoxicity at 10 µM was -138%.
With `Cc1noc([C@H]2C[C@@H]3CCN(c4nnc(C)s4)C[C@H]3O2)n1`, the cytotoxicity at 10 µM was 3.55%.
The figure for `OCCCN1CCOC(c2ccc(F)cc2)C1` (stereo unspecified) is -7.09%.
The figure for `CCn1cc(CNc2ccc(N(C)CCOC)cn2)cn1` is -8.16%.
The figure for `CC[C@H]1N(C)CCC[C@]12CCC(=O)N2Cc1ccncc1` is 7.99%; for `CN(C)CCCn1ccnc1C1CCN(C(=O)Cc2cccnc2)CC1` it is 4.77%.
Consider `Cc1cc(C)n(C2CCCN(C(=O)CCc3nccs3)C2)n1` (stereo unspecified), for which the cytotoxicity at 10 µM is -28.1%.
In the case of `O=C(c1cccnc1)N1CCC2(CCN(C(=O)c3ccco3)CC2)C1`, the cytotoxicity at 10 µM was -91.6%.
Take `Cc1cccc(CN2C[C@@H]3CN(C(=O)C4CC=CC4)C[C@@H]3C2=O)n1`: the cytotoxicity at 10 µM was determined as 2%.
The figure for `CCOC(C)C(=O)NCc1cccc(CN2CCCCCC2)c1` (stereo unspecified) is 15.5%; for `CCN(CC)CCN1CCO[C@H]2[C@@H](OCc3ccncc3)CC[C@@H]21` it is -4.65%.
As to `COC(=O)C(C)(C)NC(=O)c1cnc(Cc2ccc(F)cc2)s1`, the cytotoxicity at 10 µM was -0.538%.
The figure for `Cc1nn(C)c(C)c1CN1CCCC(c2ccc(C(=O)O)cc2)C1` (stereo unspecified) is -8.82%.
The figure for `CCC(C(=O)NC1(COC)CCCC1)n1cccn1` (stereo unspecified) is -3.41%; for `Cc1cccc(C(C(=O)NCC2(Cn3nc(C)cc3C)CC2)N(C)C)c1` (stereo unspecified) it is 2.18%; for `Cc1ccc(-n2ncc(C(=O)NCC3CCS(=O)(=O)C3)c2C)cc1` (stereo unspecified) it is -9.01%.
The figure for `CCN(CC)C(=O)c1ccc(NC(=O)CNc2ccc(Br)cc2F)cc1` is 4.52%; for `COCCc1noc(CN2CCCC2c2c(C)nn(C)c2OC)n1` (stereo unspecified) it is -2.36%; for `CN(C)CCC1CCN(Cc2ccn(C)c(=O)c2)CC1` it is -12.5%.
For the compound `CCn1ncnc1C(C)NC(=O)C1CCN(C2CCCCC2)CC1` (stereo unspecified), the cytotoxicity at 10 µM is -149%.
The figure for `CNc1cc(C)nc(C2CN(Cc3ccc(Cl)cn3)CCO2)c1` (stereo unspecified) is -26.2%; for `CC[C@@]1(O)CCN(C(=O)CCSCc2ccc(F)cc2)C[C@H]1O` it is 0.264%.
The figure for `O=C(c1ccsc1)N1CCO[C@@H]2CN(Cc3ccco3)CC[C@@H]2C1` is -98.6%; for `O=C(c1ccc2nccn2c1)N1CCC(CCn2cccn2)CC1` it is -1.63%.
The figure for `COCC1CN(S(=O)(=O)c2ccc(C)cc2)Cc2c1cnn2C` (stereo unspecified) is -5.37%; for `Cc1ccc(CS(=O)(=O)NCc2ccco2)cc1` it is -2.11%.
Turning to `Cc1cc(CN2CCC3(CC2)C(=O)NCCN3CC2CC2)oc1C`, the cytotoxicity at 10 µM is -67.5%.
The figure for `O=C(CSCCN1CCOCC1)N1CCc2ccccc2C1` is -6.58%; for `O=S(=O)(N1CCCC1)N1CC[C@H](c2ccccc2)[C@H]2NCCCC[C@H]21` it is -25.1%; for `Cc1nn(C)cc1C(=O)N1CCC(CSc2ccccc2)C1` (stereo unspecified) it is 2.84%.
On to `O=S(=O)(c1ccc(F)cc1)n1cc(Cl)cn1`, for which the cytotoxicity at 10 µM amounted to 0.0667%.
The figure for `N#Cc1ccc(NCC(O)c2ccco2)c(C(F)(F)F)c1` (stereo unspecified) is -31.7%; for `CC(=O)c1cccc(NC(=O)C2CN(S(=O)(=O)C3CC3)C2)c1` it is 3.62%.
The figure for `CCc1ccc2c(c1)C(CCNC(=O)c1sccc1C)C(=O)N2` (stereo unspecified) is -52.3%; for `Cc1cccc(NC(=O)C(C)Oc2ccc3c(c2)OCO3)n1` (stereo unspecified) it is -9.25%.
The figure for `Cc1ccc(CCNc2nc(-c3ccncc3)nc3c2CCNCC3)o1` is -132%; for `CC(C)c1cn(CC(=O)NC2CC(=O)N(CCc3ccccc3)C2)nn1` (stereo unspecified) it is -15.1%.
In the case of `NCc1cccc(-c2cccnc2C(=O)NCCN2CCOCC2)c1`, the cytotoxicity at 10 µM is -1.29%.
As to `CN(C)C[C@H]1OC[C@@H]2CN(C(=O)NCc3cccnc3)CC[C@@H]21`, the cytotoxicity at 10 µM stood at 3.86%.
The figure for `Cc1ccc(NC(=O)NCCn2cnc(C)c(C)c2=O)cc1F` is 3.22%.
As for `Cn1cc(C(=O)N2CCCC(n3cccn3)C2)c2ccccc21` (stereo unspecified), the cytotoxicity at 10 µM was found to be 5.2%.
The figure for `COc1ccc2cc(CN(C)CCc3cn[nH]c3)c(=O)[nH]c2c1` is 0.363%; for `Cc1nc2c(c(NCCc3nc4c(s3)CCCC4)n1)CCNCC2` it is -7.33%; for `O=C1CN(C(=O)c2ccc(F)cc2)CC(O)CN1Cc1cccs1` (stereo unspecified) it is -67.7%.
The figure for `CCC(C(=O)NCc1noc(Cc2cccs2)n1)n1cccn1` (stereo unspecified) is -1.91%; for `Cc1cccc(S(=O)(=O)NC2CCN(CC(F)(F)F)C2)c1` (stereo unspecified) it is 0.741%; for `Cn1cnnc1C1CCCN(C(=O)NCCc2ccccn2)C1` (stereo unspecified) it is -21.5%.
The figure for `Cc1noc(C(C)C)c1C(=O)NCCN1CCCCCC1=O` is -9.07%.
Consider `Cc1cnc(CN2CCN(c3nc(C)cs3)C(C)C2)cn1` (stereo unspecified), for which the cytotoxicity at 10 µM came out at 2.74%.
With `Nc1ncnc2nc(C3CCN(C(=O)Cc4ccccc4)C3)ccc12` (stereo unspecified), the cytotoxicity at 10 µM came to 2.65%.
On to `Cc1ncsc1CCC(=O)NCc1csc(N2CCCC2)n1`, for which the cytotoxicity at 10 µM was -2.56%.
The figure for `CCCc1nnsc1C(=O)N1CCN(CC(O)c2ccco2)CC1` (stereo unspecified) is -7.86%.
The figure for `CCNC(=O)CN1CCC(c2cc(OC)cc(OC)c2)C1` (stereo unspecified) is -5.66%; for `O=C(c1ccccc1)C1CCN(c2cncc(-n3cccn3)n2)CC1` it is 0.935%.
The figure for `CN(C)C(=O)N1C[C@H]2CC[C@@H](C1)N(C(=O)c1c(Cl)cccc1Cl)C2` is 7.2%; for `COCCc1ncc(-c2c(C#N)c(N)nc3c2CCc2[nH]ccc2-3)cn1` it is -0.508%; for `COc1ccccc1CC(=O)N1CCC(NCc2ccncc2)CC1` it is -9.69%.
For `Cc1cnn(CCNCC(=O)NC(c2ccccc2)c2ccccc2)c1`, the cytotoxicity at 10 µM was -5.73%.
The figure for `CN1CCOC(CNC(=O)C2(c3cccc(C(F)(F)F)c3)CCCC2)C1` (stereo unspecified) is -4.22%; for `COc1c(C)cnc(CN(C)C(=O)c2cccnc2N(C)C)c1C` it is -12.3%.
The figure for `O=c1c(NCCNCCO)c(N2CCN(c3ccccc3)CC2)c1=O` is -7.76%; for `Cc1nc(CN2CCCC(CCc3c(F)cccc3F)C2)c[nH]1` (stereo unspecified) it is -21%.
Consider `CC(NC(=O)NCCCN(C)S(C)(=O)=O)c1ccncc1` (stereo unspecified), for which the cytotoxicity at 10 µM was -0.409%.
The figure for `O=C(CC1CC1)N1CC[C@H]2OCC[C@@]2(COc2ncccc2F)C1` is -134%.
The figure for `CS(=O)(=O)N1CCC(c2nccn2Cc2ccccn2)CC1` is -14.6%; for `COC1CN(C(=O)CC(C)(C)C)CCC(=O)N(C)c2ccccc21` (stereo unspecified) it is -4.7%; for `Cc1ccc2[nH]c(C3CCN(CC(N)=O)CC3)nc2c1` it is 3.23%.
Turning to `CCN(c1ccc(C(=O)NCCCN2CCOCC2)cc1)S(=O)(=O)CC`, the cytotoxicity at 10 µM worked out at 1.34%.
For `CCc1nnc(CN2CC(n3cccn3)C2)o1`, the cytotoxicity at 10 µM is -146%.
As to `CSCC(=O)N[C@H]1CC[C@H](Nc2nccc(-c3ccncc3)n2)C1`, the cytotoxicity at 10 µM was 11.8%.
In the case of `CCN(CC)C(=O)Cc1csc(C(C)C)n1`, the cytotoxicity at 10 µM was -1.55%.
Regarding `CNC(=O)NCC(CO)Cc1cccc(OC(F)(F)F)c1` (stereo unspecified), the cytotoxicity at 10 µM was -1.28%.
Turning to `N#Cc1cccc(CNc2ccc(F)cc2OCCO)c1`, the cytotoxicity at 10 µM is -2.03%.
The figure for `CCc1nc(CN(C)CC2CCN(CC(C)O)CC2)no1` (stereo unspecified) is -10.3%; for `CC(C1CC1)N(CC(=O)NC(=O)NC1CC1)C1CC1` (stereo unspecified) it is 4.84%; for `CN(Cc1cccnc1)[C@@H]1CN(Cc2cnn(C)c2)[C@@H]2CCCO[C@H]12` it is -2.1%.
The figure for `CS(=O)(=O)CCCN1CCN(C(C#N)c2ccccc2)CC1` (stereo unspecified) is -3.14%.
